Assays:
Mus musculus [1] = test: Distribution of Radioactivity in spleen of CD-1 Mice by intravenous administration of compound after 4 hr expressed as dose/gram; assay type: ADME, organism-based; details: in vivo
In short: (§1)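 Female CD-1 mice, 7 1/2 weeks old (25-29 g), fed and watered ad libitum. Radiotracer in physiological saline, pH 7.4, filtered, injected via lateral tail vein under ether anesthesia. Tissues taken at 5 min, 1 h, 4 h or 1 day. Percent injected dose per gram calculated against assayed samples of the injected solution; mean with range reported.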

Mus musculus [2] = test: Distribution of Radioactivity in thymus of CD-1 Mice by intravenous administration of compound after 1 hr expressed as dose/gram; assay type: ADME, organism-based; details: in vivo; in short: as §1
Mus musculus [3] = test: Distribution of Radioactivity in stomach of CD-1 Mice by intravenous administration of compound after 1 hr expressed as dose/gram; assay type: ADME, organism-based; details: in vivo; in short: as §1
Mus musculus [4] = test: Distribution of Radioactivity in kidneys of CD-1 Mice by intravenous administration of compound after 1 hr expressed as dose/gram; assay type: ADME, organism-based, Kidney; details: in vivo
In short: (§2)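 Female CD-1 mice, 7 1/2 weeks old (25-29 g), fed and watered ad libitum. Agent given in physiological saline, pH adjusted to 7.4 and filtered, by lateral tail vein injection under ether anesthesia. Tissues collected at 5 min, 1 h, 4 h and 1 day. Injectate samples counted as standard; results as mean % injected dose/g with range.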

Rattus norvegicus [5] = test: Distribution of Radioactivity in pancreas of Fisher 344 Rats by intravenous administration of compound after 4 hour expressed as dose/gram; assay type: ADME, organism-based; details: in vivo
In short: (§3)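 Female Fischer 344 rats, 10-12 weeks old (170-200 g), fed and watered ad libitum; four rats per time point. Each received ~6.3 μCi in 0.05 mL saline (pH 7.4, filtered), given by lateral tail vein under ether anesthesia. Tissues taken at 5 min, 1 h, 4 h and 1 day. Injectate standards used; values as mean % injected dose/g with range.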

Mus musculus [6] = test: Distribution of Radioactivity in liver of CD-1 Mice […] by intravenous administration of compound after 5 minutes expressed as dose/gram; assay type: ADME, organism-based; details: in vivo; in short: as §2
Rattus norvegicus [7] = test: Distribution of Radioactivity in kidneys of Fisher 344 Rats by intravenous administration of compound after 4 hour expressed as dose/gram; assay type: ADME, organism-based, Kidney; details: in vivo; in short: as §3
Mus musculus [8] = test: Distribution of Radioactivity in thymus of CD-1 Mice by intravenous administration of compound after 1 day expressed as dose/gram; assay type: ADME, organism-based; details: in vivo, 24 h; in short: as §1
Rattus norvegicus [9] = test: Distribution of Radioactivity in adrenals of Fisher 344 Rats by intravenous administration of compound after 1 day expressed as dose/gram; assay type: ADME, organism-based, Adrenal gland; details: in vivo, 24 h; in short: as §3
Mus musculus [10] = test: Distribution of Radioactivity in spleen of CD-1 Mice by intravenous administration of compound after 1 hr expressed as dose/gram; assay type: ADME, organism-based; details: in vivo; in short: as §1
Rattus norvegicus [11] = test: Distribution of Radioactivity in small intestine of Fisher 344 Rats by intravenous administration of compound after 5 minutes expressed as dose/gram; assay type: ADME, organism-based; details: in vivo
In short: (§4)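 Female Fischer 344 rats, 10-12 weeks old (170-200 g), food and water ad libitum; four rats per time point. About 6.3 μCi given in 0.05 mL saline (pH 7.4, filtered) by lateral tail vein under ether anesthesia. Tissues sampled at 5 min, 1 h, 4 h or 1 day. %ID/g computed from injectate standards; mean and range given.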

Rattus norvegicus [12] = test: Distribution of Radioactivity in stomach of Fisher 344 Rats by intravenous administration of compound after 5 minutes expressed as dose/gram; assay type: ADME, organism-based; details: in vivo; in short: as §4
Mus musculus [13] = test: Distribution of Radioactivity in pancreas of CD-1 Mice by intravenous administration of compound after 1 hr expressed as dose/gram; assay type: ADME, organism-based; details: in vivo; in short: as §2
Mus musculus [14] = test: Distribution of Radioactivity in pancreas of CD-1 Mice by intravenous administration of compound after 1 day expressed as dose/gram; assay type: ADME, organism-based; details: in vivo, 24 h; in short: as §2
Mus musculus [15] = test: Distribution of Radioactivity in stomach of CD-1 Mice by intravenous administration of compound after 5 minutes expressed as dose/gram; assay type: ADME, organism-based; details: in vivo; in short: as §1
Mus musculus [16] = test: Distribution of Radioactivity in blood of CD-1 Mice by intravenous administration of compound after 4 hour expressed as dose/gram; assay type: ADME, organism-based; details: in vivo; in short: as §2
Rattus norvegicus [17] = test: Distribution of Radioactivity in blood of Fisher 344 Rats by intravenous administration of compound after 1 day expressed as dose/gram; assay type: ADME, organism-based; details: in vivo, 24 h; in short: as §3
Mus musculus [18] = test: Distribution of Radioactivity in spleen of CD-1 Mice by intravenous administration of compound after 1 day expressed as dose/gram; assay type: ADME, organism-based; details: in vivo, 24 h; in short: as §1
Rattus norvegicus [19] = test: Distribution of Radioactivity in stomach of Fisher 344 Rats by intravenous administration of compound after 4 hour expressed as dose/gram; assay type: ADME, organism-based; details: in vivo; in short: as §4
Rattus norvegicus [20] = test: Distribution of Radioactivity in adrenals of Fisher 344 Rats by intravenous administration of compound after 4 hour expressed as dose/gram; assay type: ADME, organism-based, Adrenal gland; details: in vivo; in short: as §3
Mus musculus [21] = test: Distribution of Radioactivity in blood of CD-1 Mice by intravenous administration of compound after 1 day expressed as dose/gram; assay type: ADME, organism-based; details: in vivo, 24 h; in short: as §2
Rattus norvegicus [22] = test: Distribution of Radioactivity in lungs of Fisher 344 Rats by intravenous administration of compound after 1 hour expressed as dose/gram; assay type: ADME, organism-based, Lung; details: in vivo; in short: as §3
Rattus norvegicus [23] = test: Distribution of Radioactivity in kidneys of Fisher 344 Rats by intravenous administration of compound after 1 day expressed as dose/gram; assay type: ADME, organism-based, Kidney; details: in vivo, 24 h; in short: as §3
Rattus norvegicus [24] = test: Distribution of Radioactivity in blood of Fisher 344 Rats by intravenous administration of compound after 5 minutes expressed as dose/gram; assay type: ADME, organism-based; details: in vivo; in short: as §3
Rattus norvegicus [25] = test: Distribution of Radioactivity in blood of Fisher 344 Rats by intravenous administration of compound after 1 hour expressed as dose/gram; assay type: ADME, organism-based; details: in vivo; in short: as §3
Rattus norvegicus [26] = test: Distribution of Radioactivity in lungs of Fisher 344 Rats by intravenous administration of compound after 4 hour expressed as dose/gram; assay type: ADME, organism-based, Lung; details: in vivo; in short: as §3
Mus musculus [27] = test: Distribution of Radioactivity in stomach of CD-1 Mice by intravenous administration of compound after 1 day expressed as dose/gram; assay type: ADME, organism-based; details: in vivo, 24 h; in short: as §1
Mus musculus [28] = test: Distribution of Radioactivity in lungs of CD-1 Mice by intravenous administration of compound after 4 hour expressed as dose/gram; assay type: ADME, organism-based, Lung; details: in vivo; in short: as §2
Rattus norvegicus [29] = test: Distribution of Radioactivity in pancreas of Fisher 344 Rats by intravenous administration of compound after 1 day expressed as dose/gram; assay type: ADME, organism-based; details: in vivo, 24 h; in short: as §3
Mus musculus [30] = test: Distribution of Radioactivity in small intestine of CD-1 Mice by intravenous administration of compound after 4 hr expressed as dose/gram; assay type: ADME, organism-based; details: in vivo; in short: as §1
Mus musculus [31] = test: Distribution of Radioactivity in thymus of CD-1 Mice by intravenous administration of compound after 4 hr expressed as dose/gram; assay type: ADME, organism-based; details: in vivo; in short: as §1
Mus musculus [32] = test: Distribution of Radioactivity in small intestine of CD-1 Mice by intravenous administration of compound after 1 day expressed as dose/gram; assay type: ADME, organism-based; details: in vivo, 24 h; in short: as §2
Rattus norvegicus [33] = test: Distribution of Radioactivity in lungs of Fisher 344 Rats by intravenous administration of compound after 1 day expressed as dose/gram; assay type: ADME, organism-based, Lung; details: in vivo, 24 h; in short: as §3
Rattus norvegicus [34] = test: Distribution of Radioactivity in blood of Fisher 344 Rats by intravenous administration of compound after 4 hour expressed as dose/gram; assay type: ADME, organism-based; details: in vivo; in short: as §3
Rattus norvegicus [35] = test: Distribution of Radioactivity in adrenals of Fisher 344 Rats by intravenous administration of compound after 5 minutes expressed as dose/gram; assay type: ADME, organism-based, Adrenal gland; details: in vivo; in short: as §3
Mus musculus [36] = test: Distribution of Radioactivity in pancreas of CD-1 Mice by intravenous administration of compound after 5 minutes expressed as dose/gram; assay type: ADME, organism-based; details: in vivo; in short: as §2
Rattus norvegicus [37] = test: Distribution of Radioactivity in kidneys of Fisher 344 Rats by intravenous administration of compound after 1 hour expressed as dose/gram; assay type: ADME, organism-based, Kidney; details: in vivo; in short: as §3
Mus musculus [38] = test: Distribution of Radioactivity in lungs of CD-1 Mice by intravenous administration of compound after 1 hr expressed as dose/gram; assay type: ADME, organism-based, Lung; details: in vivo; in short: as §2
Rattus norvegicus [39] = test: Distribution of Radioactivity in small intestine of Fisher 344 Rats by intravenous administration of compound after 1 hour expressed as dose/gram; assay type: ADME, organism-based; details: in vivo; in short: as §4
Mus musculus [40] = test: Distribution of Radioactivity in kidneys of CD-1 Mice by intravenous administration of compound after 4 hr expressed as dose/gram; assay type: ADME, organism-based, Kidney; details: in vivo; in short: as §2

Injected (Mus musculus [1]): 0.206%
Injected (Mus musculus [2]): 0.35%
Injected (Mus musculus [3]): 0.326%
Injected (Mus musculus [4]): 4.59%
Injected (Rattus norvegicus [5]): 0.044%
Injected (Mus musculus [6]): 7.75%
Injected (Rattus norvegicus [7]): 1.148%
Injected (Mus musculus [8]): 0.138%
Injected (Rattus norvegicus [9]): 0.044%
Injected (Mus musculus [10]): 0.384%
Injected (Rattus norvegicus [11]): 0.62%
Injected (Rattus norvegicus [12]): 0.243%
Injected (Mus musculus [13]): 0.247%
Injected (Mus musculus [14]): 0.067%
Injected (Mus musculus [15]): 0.987%
Injected (Mus musculus [16]): 0.22%
Injected (Rattus norvegicus [17]): 0.051%
Injected (Mus musculus [18]): 0.189%
Injected (Rattus norvegicus [19]): 0.028%
Injected (Rattus norvegicus [20]): 0.047%
Injected (Mus musculus [21]): 0.086%
Injected (Rattus norvegicus [22]): 0.424%
Injected (Rattus norvegicus [23]): 1.128%
Injected (Rattus norvegicus [24]): 1.949%
Injected (Rattus norvegicus [25]): 0.698%
Injected (Rattus norvegicus [26]): 0.124%
Injected (Mus musculus [27]): 0.032%
Injected (Mus musculus [28]): 0.47%
Injected (Rattus norvegicus [29]): 0.035%
Injected (Mus musculus [30]): 0.367%
Injected (Mus musculus [31]): 0.195%
Injected (Mus musculus [32]): 0.059%
Injected (Rattus norvegicus [33]): 0.065%
Injected (Rattus norvegicus [34]): 0.134%
Injected (Rattus norvegicus [35]): 0.275%
Injected (Mus musculus [36]): 1.749%
Injected (Rattus norvegicus [37]): 2.717%
Injected (Mus musculus [38]): 1.015%
Injected (Rattus norvegicus [39]): 1.421%
Injected (Mus musculus [40]): 1.321%
Substance: beta-[103,106Ru]Ruthenocenylalanine

Reference: ChEMBL document CHEMBL1122792, “Synthesis and biological evaluation of radiolabeled beta-ruthenocenylalanine” (J Med Chem, 1984)
